These results are taken from PubChem BioAssay AID488986 (Sanford-Burnham Center for Chemical Genomics, 2010).

Molecules are shown by their SMILES. Activity calls are given as the source filed them.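 Rule for the calls: active = mean EC50 below 10 µM; inactive = the rest.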

What is called EC50 is the concentration that produces a half-maximal response.

This assay deals with Type-1 angiotensin II receptor (Homo sapiens) (UniProt P30556). The assay is described as follows: AT1 receptor agonists, beta-arrestin recruitment, SAR follow-up, selectivity assay for APJ agonist project, cell-based, CHO-K1 PathHunter, luminescence, set 2 (AID 488986). As to conditions: CHO-K1 AGTR1 PathHunter beta-arrestin, 90 min. In outline: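 System: CHO-K1 human AT1 beta-arrestin recruitment cells; compound dosing: dose-response series, DMSO 1.32% final; times: cells overnight, compounds 90 min 25 °C, reagent 60 min; signal: luminescence from complemented beta-galactosidase fragments after detection reagent; controls: angiotensin II 1 µM final as high control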
Type-1 angiotensin II receptor (Homo sapiens), sequence (P30556 whole entry, looked up, the tested form may be a part): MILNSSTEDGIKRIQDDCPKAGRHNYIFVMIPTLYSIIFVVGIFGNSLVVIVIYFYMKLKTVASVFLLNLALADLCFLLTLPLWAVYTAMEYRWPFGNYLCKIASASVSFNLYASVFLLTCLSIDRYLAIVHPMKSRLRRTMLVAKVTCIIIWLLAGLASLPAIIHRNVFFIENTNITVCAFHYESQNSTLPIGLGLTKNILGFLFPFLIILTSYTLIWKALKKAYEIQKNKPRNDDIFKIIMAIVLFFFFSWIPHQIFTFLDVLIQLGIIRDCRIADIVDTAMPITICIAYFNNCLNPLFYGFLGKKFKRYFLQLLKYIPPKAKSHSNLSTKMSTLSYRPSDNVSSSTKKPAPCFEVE
Take `Cc1cc(O)c(C2CCCCC2)cc1N=O`: the EC50 was > 79 µM (inactive).

As to `CCOc1cc2[nH]c(=S)n(CCCC(=O)NCc3ccccn3)c(=O)c2cc1OCC`, the EC50 was > 79 µM (inactive).

`CC1=CC(=O)C(C2CCCCC2)=C/C1=N/OS(=O)(=O)c1ccccc1`: the EC50 is > 79 µM (inactive).

Regarding `CCN1C(=O)/C(=C/C=C2/SC(c3ccccc3)=C(c3ccccc3)N2CC)SC1=S`, the EC50 was > 79 µM (inactive).

In the case of `CCCCN(C)CCn1c(=S)[nH]c2cc(OCC)c(OCC)cc2c1=O`, the EC50 is > 79 µM (inactive).

In the case of `CCOc1ccc(S(=O)(=O)Nc2nc(-c3ccccc3)cs2)cc1`, the EC50 was > 79 µM (inactive).

As for `CC1=CC(=O)C=C/C1=N/OS(=O)(=O)c1ccc(C)cc1`, the EC50 was > 79 µM (inactive).

Turning to `CCN1C(c2ccccc2)=C(c2ccccc2)S/C1=C\C=C1/SC(=S)N(C)C1=O`, the EC50 was 4.96 µM.

Turning to `CC1=CC(=O)C(C(C)(C)C)=C/C1=N/OS(=O)(=O)c1ccccc1`, the EC50 is > 79 µM (inactive).

For the molecule `CC(C)C1=CC(=NOS(=O)(=O)c2ccccc2)C=C(C(C)C)C1=O`, the EC50 was > 79 µM (inactive).

Consider `CCOc1cc2[nH]c(=S)n(CCN3CCCCC3CC)c(=O)c2cc1OCC` (stereo not drawn), for which the EC50 is > 79 µM (inactive).

As to `Cc1cc(C)n2nc3nc(N4CCCCC4)nc(-c4ccccc4)c3c2n1`, the EC50 is > 79 µM (inactive).

In the case of `CC1=C/C(=N/OS(=O)(=O)c2ccccc2)C(C(C)C)=CC1=O`, the EC50 was > 79 µM (inactive).

On to `CCc1nnc(NC(=O)CSc2nc3cccnc3n2C2CCCCC2)s1`, for which the EC50 was > 79 µM (inactive).

Take `CC1=CC(=NOS(=O)(=O)c2ccccc2)C(C)=CC1=O`: the EC50 was > 79 µM (inactive).

`CCOc1cc2[nH]c(=S)n(CCN3CCC(C)CC3)c(=O)c2cc1OCC`: the EC50 was > 79 µM (inactive).

`CCN1C(=O)/C(=C/C=C2/Sc3ccccc3N2CC)SC1=S`: the EC50 is > 79 µM (inactive).

As for `CCc1nnc(NC(=O)CSc2nc3cccnc3n2Cc2ccccc2)s1`, the EC50 was > 79 µM (inactive).
